Measurements: ChEMBL document CHEMBL1944580, “Synthesis of novel sulfonamide-1,2,4-triazoles, 1,3,4-thiadiazoles and 1,3,4-oxadiazoles, as potential antibacterial and antifungal agents. Biological evaluation and conformational analysis studies” (2012)
Converted amounts (≈) assume the structure as drawn.

Tested on: Staphylococcus aureus
Assay: Antibacterial activity against Staphylococcus aureus ATCC 6538 after 24 hrs by micro dilution method
Type: functional
Conditions: ATCC 6538, 24 h
Outline: (§1)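 Microdilution MIC in 96-well plates. Bacterial suspensions adjusted in sterile saline to 1.0 × 10^5 CFU/ml, giving 1.0 × 10^4 cfu per well in LB broth. Compounds tested at up to 1 mg/ml. Plates incubated 24 h. MIC taken as the lowest concentration with no visible growth under a binocular microscope. OD at 655 nm was also read against a blank and the positive control. Streptomycin and ampicillin were the positive controls.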

Row | Structure (SMILES) | MIC
1 | CCCCn1c(Cc2cc(OC)c(OC)cc2S(=O)(=O)N(C)C)n[nH]c1=O | 250 µM (≈ 99.6 µg/mL)

Tested on: Enterobacter cloacae
Assay: Antibacterial activity against Enterobacter cloacae human isolate after 24 hrs by micro dilution method
Type: functional
Conditions: not given
Outline: as §1

Row | Structure (SMILES) | MIC
2 | CCCCn1c(Cc2cc(OC)c(OC)cc2S(=O)(=O)N(C)C)n[nH]c1=O | 500 µM (≈ 199 µg/mL)

Tested on: Aspergillus niger
Assay: Antifungal activity against Aspergillus niger ATCC 6275 after 72 hrs by serial dilution method
Type: functional
Conditions: ATCC 6275, 72 h
Outline: (§2)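 Modified microdilution MIC. Spores were washed from malt agar cultures with sterile 0.85% saline containing 0.1% Tween 80 and adjusted to about 1.0 × 10^5 per 100 µl well in malt broth. Compounds were dissolved in DMSO (1 mg/ml). Plates incubated 72 h at 28 °C. MIC is the lowest concentration with no visible growth under a binocular microscope. Bifonazole and ketoconazole were the references.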

Row | Structure (SMILES) | MIC
3 | CCCCn1c(Cc2cc(OC)c(OC)cc2S(=O)(=O)N(C)C)n[nH]c1=O | 130 µM (≈ 51.8 µg/mL)

Tested on: Aspergillus versicolor
Assay: Antifungal activity against Aspergillus versicolor ATCC 11730 after 72 hrs by serial dilution method
Type: functional
Conditions: ATCC 11730, 72 h
Outline: as §2

Row | Structure (SMILES) | MIC
4 | CCCCn1c(Cc2cc(OC)c(OC)cc2S(=O)(=O)N(C)C)n[nH]c1=O | 130 µM (≈ 51.8 µg/mL)

Tested on: Escherichia coli
Assay: Antibacterial activity against Escherichia coli ATCC 35210 treated for 24 hrs followed by sub-cultivated for 72 hrs by micro dilution method
Type: functional
Conditions: not given
Outline: (§3)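 2 µl from each well was serially subcultured into 100 µl fresh broth per well and incubated a further 72 h. MBC is the lowest concentration with no visible growth, taken as 99.5% killing of the original inoculum. Streptomycin and ampicillin were the positive controls.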

Row | Structure (SMILES) | MBC
5 | CCCCn1c(Cc2cc(OC)c(OC)cc2S(=O)(=O)N(C)C)n[nH]c1=O | 250 µM (≈ 99.6 µg/mL)

Tested on: Trichoderma viride
Assay: Antifungal activity against Trichoderma viride IAM 5061 treated for 72 hrs followed by sub-cultivated for 5 days by serial dilution method
Type: functional
Conditions: not given
Outline: (§4)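 MFC obtained after the 72 h, 28 °C malt-broth microdilution (spore inoculum about 1.0 × 10^5 per well, compounds from 1 mg/ml DMSO). 2 µl was serially subcultured into 100 µl broth per well and incubated a further 5 days at 28 °C. MFC is the lowest concentration with no visible growth, taken as 99.5% killing of the original inoculum.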

Row | Structure (SMILES) | MFC
6 | CCCCn1c(Cc2cc(OC)c(OC)cc2S(=O)(=O)N(C)C)n[nH]c1=O | 60 µM (≈ 23.9 µg/mL)

Tested on: Micrococcus flavus
Assay: Antibacterial activity against Micrococcus flavus ATCC 10240 treated for 24 hrs followed by sub-cultivated for 72 hrs by micro dilution method
Type: functional
Conditions: not given
Outline: as §3

Row | Structure (SMILES) | MBC
7 | CCCCn1c(Cc2cc(OC)c(OC)cc2S(=O)(=O)N(C)C)n[nH]c1=O | 630 µM (≈ 251 µg/mL)

Tested on: Salmonella typhimurium
Assay: Antibacterial activity against Salmonella Typhimurium ATCC 13311 after 24 hrs by micro dilution method
Type: functional, Salmonella enterica subsp. enterica serovar Typhimurium
Conditions: Salmonella enterica, ATCC 13311, 24 h
Outline: as §1

Row | Structure (SMILES) | MIC
8 | CCCCn1c(Cc2cc(OC)c(OC)cc2S(=O)(=O)N(C)C)n[nH]c1=O | 500 µM (≈ 199 µg/mL)

Tested on: Aspergillus fumigatus
Assay: Antifungal activity against Aspergillus fumigatus human isolate treated for 72 hrs followed by sub-cultivated for 5 days by serial dilution method
Type: functional
Conditions: not given
Outline: as §4

Row | Structure (SMILES) | MFC
9 | CCCCn1c(Cc2cc(OC)c(OC)cc2S(=O)(=O)N(C)C)n[nH]c1=O | 250 µM (≈ 99.6 µg/mL)

Tested on: Aspergillus versicolor
Assay: Antifungal activity against Aspergillus versicolor ATCC 11730 treated for 72 hrs followed by sub-cultivated for 5 days by serial dilution method
Type: functional
Conditions: not given
Outline: as §4

Row | Structure (SMILES) | MFC
10 | CCCCn1c(Cc2cc(OC)c(OC)cc2S(=O)(=O)N(C)C)n[nH]c1=O | 380 µM (≈ 151 µg/mL)

Tested on: Pseudomonas aeruginosa
Assay: Antibacterial activity against Pseudomonas aeruginosa ATCC 27853 after 24 hrs by micro dilution method
Type: functional
Conditions: ATCC 27853, 24 h
Outline: as §1

Row | Structure (SMILES) | MIC
11 | CCCCn1c(Cc2cc(OC)c(OC)cc2S(=O)(=O)N(C)C)n[nH]c1=O | 380 µM (≈ 151 µg/mL)

Tested on: Micrococcus flavus
Assay: Antibacterial activity against Micrococcus flavus ATCC 10240 after 24 hrs by micro dilution method
Type: functional
Conditions: ATCC 10240, 24 h
Outline: as §1

Row | Structure (SMILES) | MIC
12 | CCCCn1c(Cc2cc(OC)c(OC)cc2S(=O)(=O)N(C)C)n[nH]c1=O | 630 µM (≈ 251 µg/mL)

Tested on: Listeria monocytogenes
Assay: Antibacterial activity against Listeria monocytogenes NCTC 7973 treated for 24 hrs followed by sub-cultivated for 72 hrs by micro dilution method
Type: functional
Conditions: not given
Outline: as §3

Row | Structure (SMILES) | MBC
13 | CCCCn1c(Cc2cc(OC)c(OC)cc2S(=O)(=O)N(C)C)n[nH]c1=O | 380 µM (≈ 151 µg/mL)

Tested on: Talaromyces funiculosus
Assay: Antifungal activity against Penicillium funiculosum ATCC 36839 after 72 hrs by serial dilution method
Type: functional
Conditions: ATCC 36839, 72 h
Outline: as §2

Row | Structure (SMILES) | MIC
14 | CCCCn1c(Cc2cc(OC)c(OC)cc2S(=O)(=O)N(C)C)n[nH]c1=O | 130 µM (≈ 51.8 µg/mL)

Tested on: Listeria monocytogenes
Assay: Antibacterial activity against Listeria monocytogenes NCTC 7973 after 24 hrs by micro dilution method
Type: functional
Conditions: NCTC 7973, 24 h
Outline: as §1

Row | Structure (SMILES) | MIC
15 | CCCCn1c(Cc2cc(OC)c(OC)cc2S(=O)(=O)N(C)C)n[nH]c1=O | 380 µM (≈ 151 µg/mL)

Tested on: Trichoderma viride
Assay: Antifungal activity against Trichoderma viride IAM 5061 after 72 hrs by serial dilution method
Type: functional
Conditions: IAM 5061, 72 h
Outline: as §2

Row | Structure (SMILES) | MIC
16 | CCCCn1c(Cc2cc(OC)c(OC)cc2S(=O)(=O)N(C)C)n[nH]c1=O | 30 µM (≈ 12 µg/mL)

Tested on: Bacillus cereus
Assay: Antibacterial activity against Bacillus cereus clinical isolate treated for 24 hrs followed by sub-cultivated for 72 hrs by micro dilution method
Type: functional
Conditions: not given
Outline: as §3

Row | Structure (SMILES) | MBC
17 | CCCCn1c(Cc2cc(OC)c(OC)cc2S(=O)(=O)N(C)C)n[nH]c1=O | 760 µM (≈ 303 µg/mL)

Tested on: Fulvia fulva
Assay: Antifungal activity against Fulvia fulva treated for 72 hrs followed by sub-cultivated for 5 days by serial dilution method
Type: functional
Conditions: not given
Outline: as §4

Row | Structure (SMILES) | MFC
18 | CCCCn1c(Cc2cc(OC)c(OC)cc2S(=O)(=O)N(C)C)n[nH]c1=O | 250 µM (≈ 99.6 µg/mL)

Tested on: Aspergillus flavus
Assay: Antifungal activity against Aspergillus flavus ATCC 9643 treated for 72 hrs followed by sub-cultivated for 5 days by serial dilution method
Type: functional
Conditions: not given
Outline: as §4

Row | Structure (SMILES) | MFC
19 | CCCCn1c(Cc2cc(OC)c(OC)cc2S(=O)(=O)N(C)C)n[nH]c1=O | 380 µM (≈ 151 µg/mL)

Tested on: Aspergillus niger
Assay: Antifungal activity against Aspergillus niger ATCC 6275 treated for 72 hrs followed by sub-cultivated for 5 days by serial dilution method
Type: functional
Conditions: not given
Outline: as §4

Row | Structure (SMILES) | MFC
20 | CCCCn1c(Cc2cc(OC)c(OC)cc2S(=O)(=O)N(C)C)n[nH]c1=O | 380 µM (≈ 151 µg/mL)

Tested on: Enterobacter cloacae
Assay: Antibacterial activity against Enterobacter cloacae human isolate treated for 24 hrs followed by sub-cultivated for 72 hrs by micro dilution method
Type: functional
Conditions: not given
Outline: as §3

Row | Structure (SMILES) | MBC
21 | CCCCn1c(Cc2cc(OC)c(OC)cc2S(=O)(=O)N(C)C)n[nH]c1=O | 760 µM (≈ 303 µg/mL)

Tested on: Penicillium ochrochloron
Assay: Antifungal activity against Penicillium ochrochloron ATCC 9112 after 72 hrs by serial dilution method
Type: functional
Conditions: ATCC 9112, 72 h
Outline: as §2

Row | Structure (SMILES) | MIC
22 | CCCCn1c(Cc2cc(OC)c(OC)cc2S(=O)(=O)N(C)C)n[nH]c1=O | 130 µM (≈ 51.8 µg/mL)

Tested on: Aspergillus fumigatus
Assay: Antifungal activity against Aspergillus fumigatus human isolate after 72 hrs by serial dilution method
Type: functional
Conditions: not given
Outline: as §2

Row | Structure (SMILES) | MIC
23 | CCCCn1c(Cc2cc(OC)c(OC)cc2S(=O)(=O)N(C)C)n[nH]c1=O | 250 µM (≈ 99.6 µg/mL)

Tested on: Salmonella typhimurium
Assay: Antibacterial activity against Salmonella Typhimurium ATCC 13311 treated for 24 hrs followed by sub-cultivated for 72 hrs by micro dilution method
Type: functional, Salmonella enterica subsp. enterica serovar Typhimurium
Conditions: Salmonella enterica
Outline: as §3

Row | Structure (SMILES) | MBC
24 | CCCCn1c(Cc2cc(OC)c(OC)cc2S(=O)(=O)N(C)C)n[nH]c1=O | 760 µM (≈ 303 µg/mL)

Tested on: Penicillium ochrochloron
Assay: Antifungal activity against Penicillium ochrochloron ATCC 9112 treated for 72 hrs followed by sub-cultivated for 5 days by serial dilution method
Type: functional
Conditions: not given
Outline: as §4

Row | Structure (SMILES) | MFC
25 | CCCCn1c(Cc2cc(OC)c(OC)cc2S(=O)(=O)N(C)C)n[nH]c1=O | 380 µM (≈ 151 µg/mL)

Tested on: Fulvia fulva
Assay: Antifungal activity against Fulvia fulva after 72 hrs by serial dilution method
Type: functional
Conditions: not given
Outline: as §2

Row | Structure (SMILES) | MIC
26 | CCCCn1c(Cc2cc(OC)c(OC)cc2S(=O)(=O)N(C)C)n[nH]c1=O | 250 µM (≈ 99.6 µg/mL)

Tested on: Talaromyces funiculosus
Assay: Antifungal activity against Penicillium funiculosum ATCC 36839 treated for 72 hrs followed by sub-cultivated for 5 days by serial dilution method
Type: functional
Conditions: not given
Outline: as §4

Row | Structure (SMILES) | MFC
27 | CCCCn1c(Cc2cc(OC)c(OC)cc2S(=O)(=O)N(C)C)n[nH]c1=O | 250 µM (≈ 99.6 µg/mL)

Tested on: Staphylococcus aureus
Assay: Antibacterial activity against Staphylococcus aureus ATCC 6538 treated for 24 hrs followed by sub-cultivated for 72 hrs by micro dilution method
Type: functional
Conditions: not given
Outline: as §3

Row | Structure (SMILES) | MBC
28 | CCCCn1c(Cc2cc(OC)c(OC)cc2S(=O)(=O)N(C)C)n[nH]c1=O | 500 µM (≈ 199 µg/mL)

Tested on: Bacillus cereus
Assay: Antibacterial activity against Bacillus cereus clinical isolate after 24 hrs by micro dilution method
Type: functional
Conditions: not given
Outline: as §1

Row | Structure (SMILES) | MIC
29 | CCCCn1c(Cc2cc(OC)c(OC)cc2S(=O)(=O)N(C)C)n[nH]c1=O | 250 µM (≈ 99.6 µg/mL)

Tested on: Pseudomonas aeruginosa
Assay: Antibacterial activity against Pseudomonas aeruginosa ATCC 27853 treated for 24 hrs followed by sub-cultivated for 72 hrs by micro dilution method
Type: functional
Conditions: not given
Outline: as §3

Row | Structure (SMILES) | MBC
30 | CCCCn1c(Cc2cc(OC)c(OC)cc2S(=O)(=O)N(C)C)n[nH]c1=O | 380 µM (≈ 151 µg/mL)

Tested on: Escherichia coli
Assay: Antibacterial activity against Escherichia coli ATCC 35210 after 24 hrs by micro dilution method
Type: functional
Conditions: ATCC 35210, 24 h
Outline: as §1

Row | Structure (SMILES) | MIC
31 | CCCCn1c(Cc2cc(OC)c(OC)cc2S(=O)(=O)N(C)C)n[nH]c1=O | 130 µM (≈ 51.8 µg/mL)

Tested on: Aspergillus flavus
Assay: Antifungal activity against Aspergillus flavus ATCC 9643 after 72 hrs by serial dilution method
Type: functional
Conditions: ATCC 9643, 72 h
Outline: as §2

Row | Structure (SMILES) | MIC
32 | CCCCn1c(Cc2cc(OC)c(OC)cc2S(=O)(=O)N(C)C)n[nH]c1=O | 130 µM (≈ 51.8 µg/mL)
